Test system: not listed separately
Assay: Cytotoxicity against mock-infected BHK21 cells after 48 to 96 hrs by MTT assay
Format: functional
Details: Mesocricetus auratus, BHK-21
Summary of the method: (§1)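 Mock-infected MDBK (6 × 10^5 cells/mL; MEM-E, 10% horse serum, 1 mM pyruvate) or BHK (1 × 10^6 cells/mL; MEM-E, 10% FBS) cells were incubated at 37 °C, 5% CO2 with serial dilutions from 100 µM, 1:5. Viability by MTT after 48–96 h. CC50 from linear regression against untreated controls.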

| Compound | CC50 [µM] |
| --- | --- |
| FC(F)(F)c1ccc2c(c1)nc(Cc1ccc(Cl)c(Cl)c1)n2C[C@H]1CCCN2CCCC[C@H]12 | 34 |
| COc1ccc(Cc2nc3cc(C(F)(F)F)ccc3n2C[C@H]2CCCN3CCCC[C@H]23)cc1 | > 100 |
| CC(=O)Nc1ccc(Cc2nc3cc(C(F)(F)F)ccc3[nH]2)cc1 | > 100 |
| Clc1ccc(Cc2nc3cc(Cl)c(Cl)cc3[nH]2)cc1 | > 100 |
| Clc1ccc(Cc2nc3cc(Cl)c(Cl)cc3[nH]2)cc1Cl | > 100 |

Test system: not listed separately
Assay: Cytotoxicity against mock-infected african green monkey Vero 76 cells after 48 to 96 hrs by MTT assay
Format: cell-based
Details: chlorocebus sabaeus, mock-infected Vero 76 cells

| Compound | CC50 [µM] |
| --- | --- |
| FC(F)(F)c1ccc2c(c1)nc(Cc1ccc(Cl)c(Cl)c1)n2C[C@H]1CCCN2CCCC[C@H]12 | > 100 |
| COc1ccc(Cc2nc3cc(C(F)(F)F)ccc3n2C[C@H]2CCCN3CCCC[C@H]23)cc1 | > 100 |
| CC(=O)Nc1ccc(Cc2nc3cc(C(F)(F)F)ccc3[nH]2)cc1 | > 100 |
| Clc1ccc(Cc2nc3cc(Cl)c(Cl)cc3[nH]2)cc1 | 71 |
| Clc1ccc(Cc2nc3cc(Cl)c(Cl)cc3[nH]2)cc1Cl | 70 |

Test system: Vesicular stomatitis virus
Assay: Antiviral activity against Vesicular stomatitis virus infected in african green monkey Vero 76 cells assessed as reduction in plaque number after 2 days by plaque reduction assay
Format: functional, organism-based
Details: 48 h

| Compound | EC50 [µM] |
| --- | --- |
| FC(F)(F)c1ccc2c(c1)nc(Cc1ccc(Cl)c(Cl)c1)n2C[C@H]1CCCN2CCCC[C@H]12 | > 100 |
| COc1ccc(Cc2nc3cc(C(F)(F)F)ccc3n2C[C@H]2CCCN3CCCC[C@H]23)cc1 | > 100 |
| CC(=O)Nc1ccc(Cc2nc3cc(C(F)(F)F)ccc3[nH]2)cc1 | > 100 |
| Clc1ccc(Cc2nc3cc(Cl)c(Cl)cc3[nH]2)cc1 | > 100 |
| Clc1ccc(Cc2nc3cc(Cl)c(Cl)cc3[nH]2)cc1Cl | > 100 |

Test system: Poliovirus 1
Assay: Antiviral activity against Poliovirus type 1 Sabin strain infected in african green monkey Vero 76 cells assessed as reduction in plaque number after 2 days by plaque reduction assay
Format: functional, organism-based
Details: Enterovirus C, 48 h

| Compound | EC50 [µM] |
| --- | --- |
| FC(F)(F)c1ccc2c(c1)nc(Cc1ccc(Cl)c(Cl)c1)n2C[C@H]1CCCN2CCCC[C@H]12 | > 100 |
| COc1ccc(Cc2nc3cc(C(F)(F)F)ccc3n2C[C@H]2CCCN3CCCC[C@H]23)cc1 | > 100 |
| CC(=O)Nc1ccc(Cc2nc3cc(C(F)(F)F)ccc3[nH]2)cc1 | > 100 |
| Clc1ccc(Cc2nc3cc(Cl)c(Cl)cc3[nH]2)cc1 | > 100 |
| Clc1ccc(Cc2nc3cc(Cl)c(Cl)cc3[nH]2)cc1Cl | > 100 |

Test system: Respiratory syncytial virus
Assay: Antiviral activity against Respiratory syncytial virus infected in african green monkey Vero 76 cells assessed as reduction in plaque number after 5 days by plaque reduction assay
Format: functional, organism-based
Details: human respiratory syncytial virus, 120 h

| Compound | EC50 [µM] |
| --- | --- |
| FC(F)(F)c1ccc2c(c1)nc(Cc1ccc(Cl)c(Cl)c1)n2C[C@H]1CCCN2CCCC[C@H]12 | > 100 |
| COc1ccc(Cc2nc3cc(C(F)(F)F)ccc3n2C[C@H]2CCCN3CCCC[C@H]23)cc1 | > 100 |
| CC(=O)Nc1ccc(Cc2nc3cc(C(F)(F)F)ccc3[nH]2)cc1 | > 100 |
| Clc1ccc(Cc2nc3cc(Cl)c(Cl)cc3[nH]2)cc1 | > 100 |
| Clc1ccc(Cc2nc3cc(Cl)c(Cl)cc3[nH]2)cc1Cl | > 100 |

Test system: Bovine viral diarrhea virus 1
Assay: Antiviral activity against Bovine viral diarrhea virus infected in MDBK cells assessed as inhibition of virus-induced cytopathogenicity after 3 to 4 days by MTT assay
Format: functional, organism-based
Details: Bovine viral diarrhea virus isolates and strains

| Compound | EC50 [µM] |
| --- | --- |
| FC(F)(F)c1ccc2c(c1)nc(Cc1ccc(Cl)c(Cl)c1)n2C[C@H]1CCCN2CCCC[C@H]12 | > 100 |
| COc1ccc(Cc2nc3cc(C(F)(F)F)ccc3n2C[C@H]2CCCN3CCCC[C@H]23)cc1 | > 100 |
| CC(=O)Nc1ccc(Cc2nc3cc(C(F)(F)F)ccc3[nH]2)cc1 | > 100 |
| Clc1ccc(Cc2nc3cc(Cl)c(Cl)cc3[nH]2)cc1 | > 100 |
| Clc1ccc(Cc2nc3cc(Cl)c(Cl)cc3[nH]2)cc1Cl | > 100 |

Test system: Reovirus sp.
Assay: Antiviral activity against Reovirus type-1 infected in BHK21 cells assessed as inhibition of virus-induced cytopathogenicity after 3 to 4 days by MTT assay
Format: functional, organism-based
Details: BHK-21

| Compound | EC50 [µM] |
| --- | --- |
| FC(F)(F)c1ccc2c(c1)nc(Cc1ccc(Cl)c(Cl)c1)n2C[C@H]1CCCN2CCCC[C@H]12 | > 100 |
| COc1ccc(Cc2nc3cc(C(F)(F)F)ccc3n2C[C@H]2CCCN3CCCC[C@H]23)cc1 | > 100 |
| CC(=O)Nc1ccc(Cc2nc3cc(C(F)(F)F)ccc3[nH]2)cc1 | > 100 |
| Clc1ccc(Cc2nc3cc(Cl)c(Cl)cc3[nH]2)cc1 | > 100 |
| Clc1ccc(Cc2nc3cc(Cl)c(Cl)cc3[nH]2)cc1Cl | > 100 |

Test system: Human alphaherpesvirus 1
Assay: Antiviral activity against HSV1 infected in african green monkey Vero 76 cells assessed as reduction in plaque number after 3 days by plaque reduction assay
Format: functional, organism-based
Details: Human alphaherpesvirus 1, Vero, 72 h

| Compound | EC50 [µM] |
| --- | --- |
| FC(F)(F)c1ccc2c(c1)nc(Cc1ccc(Cl)c(Cl)c1)n2C[C@H]1CCCN2CCCC[C@H]12 | > 100 |
| COc1ccc(Cc2nc3cc(C(F)(F)F)ccc3n2C[C@H]2CCCN3CCCC[C@H]23)cc1 | > 100 |
| CC(=O)Nc1ccc(Cc2nc3cc(C(F)(F)F)ccc3[nH]2)cc1 | > 100 |
| Clc1ccc(Cc2nc3cc(Cl)c(Cl)cc3[nH]2)cc1 | > 100 |
| Clc1ccc(Cc2nc3cc(Cl)c(Cl)cc3[nH]2)cc1Cl | > 100 |

Test system: not listed separately
Assay: Cytotoxicity against mock-infected human MT4 cells after 96 hrs by MTT assay
Format: cell-based
Details: not given
Summary of the method: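 Exponentially growing MT-4 cells were seeded at 1 × 10^5 cells/mL in RPMI-1640 with 10% FBS and held at 37 °C, 5% CO2 with serial compound dilutions. Viability was read by MTT after 96 h. CC50 from linear regression against untreated controls.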

| Compound | CC50 at 96 h [µM] |
| --- | --- |
| FC(F)(F)c1ccc2c(c1)nc(Cc1ccc(Cl)c(Cl)c1)n2C[C@H]1CCCN2CCCC[C@H]12 | 4 |
| COc1ccc(Cc2nc3cc(C(F)(F)F)ccc3n2C[C@H]2CCCN3CCCC[C@H]23)cc1 | ≥ 100 |
| CC(=O)Nc1ccc(Cc2nc3cc(C(F)(F)F)ccc3[nH]2)cc1 | > 100 |
| Clc1ccc(Cc2nc3cc(Cl)c(Cl)cc3[nH]2)cc1 | 37 |
| Clc1ccc(Cc2nc3cc(Cl)c(Cl)cc3[nH]2)cc1Cl | > 100 |

Test system: Coxsackievirus B5
Assay: Antiviral activity against Coxsackievirus B5 infected in african green monkey Vero 76 cells assessed as reduction in plaque number after 3 days by plaque reduction assay
Format: functional, organism-based
Details: Enterovirus B, 72 h

| Compound | EC50 [µM] |
| --- | --- |
| FC(F)(F)c1ccc2c(c1)nc(Cc1ccc(Cl)c(Cl)c1)n2C[C@H]1CCCN2CCCC[C@H]12 | > 100 |
| COc1ccc(Cc2nc3cc(C(F)(F)F)ccc3n2C[C@H]2CCCN3CCCC[C@H]23)cc1 | > 100 |
| CC(=O)Nc1ccc(Cc2nc3cc(C(F)(F)F)ccc3[nH]2)cc1 | > 100 |
| Clc1ccc(Cc2nc3cc(Cl)c(Cl)cc3[nH]2)cc1 | > 100 |
| Clc1ccc(Cc2nc3cc(Cl)c(Cl)cc3[nH]2)cc1Cl | > 100 |

Test system: Vaccinia virus
Assay: Antiviral activity against Vaccinia Virus infected in african green monkey Vero 76 cells assessed as reduction in plaque number after 3 days by plaque reduction assay
Format: functional, organism-based
Details: Orthopoxvirus vaccinia, 72 h

| Compound | EC50 [µM] |
| --- | --- |
| FC(F)(F)c1ccc2c(c1)nc(Cc1ccc(Cl)c(Cl)c1)n2C[C@H]1CCCN2CCCC[C@H]12 | > 100 |
| COc1ccc(Cc2nc3cc(C(F)(F)F)ccc3n2C[C@H]2CCCN3CCCC[C@H]23)cc1 | > 100 |
| CC(=O)Nc1ccc(Cc2nc3cc(C(F)(F)F)ccc3[nH]2)cc1 | > 100 |
| Clc1ccc(Cc2nc3cc(Cl)c(Cl)cc3[nH]2)cc1 | > 100 |
| Clc1ccc(Cc2nc3cc(Cl)c(Cl)cc3[nH]2)cc1Cl | > 100 |

Test system: not listed separately
Assay: Cytotoxicity against mock-infected MDBK cells after 48 to 96 hrs by MTT assay
Format: cell-based, Bos taurus
Details: cattle
Summary of the method: as §1

| Compound | CC50 [µM] |
| --- | --- |
| FC(F)(F)c1ccc2c(c1)nc(Cc1ccc(Cl)c(Cl)c1)n2C[C@H]1CCCN2CCCC[C@H]12 | > 100 |
| COc1ccc(Cc2nc3cc(C(F)(F)F)ccc3n2C[C@H]2CCCN3CCCC[C@H]23)cc1 | > 100 |
| CC(=O)Nc1ccc(Cc2nc3cc(C(F)(F)F)ccc3[nH]2)cc1 | > 100 |
| Clc1ccc(Cc2nc3cc(Cl)c(Cl)cc3[nH]2)cc1 | 9 |
| Clc1ccc(Cc2nc3cc(Cl)c(Cl)cc3[nH]2)cc1Cl | > 100 |

Test system: Yellow fever virus
Assay: Antiviral activity against Yellow fever virus infected in BHK21 cells assessed as inhibition of virus-induced cytopathogenicity after 3 to 4 days by MTT assay
Format: functional, organism-based
Details: BHK-21

| Compound | EC50 [µM] |
| --- | --- |
| FC(F)(F)c1ccc2c(c1)nc(Cc1ccc(Cl)c(Cl)c1)n2C[C@H]1CCCN2CCCC[C@H]12 | > 100 |
| COc1ccc(Cc2nc3cc(C(F)(F)F)ccc3n2C[C@H]2CCCN3CCCC[C@H]23)cc1 | > 100 |
| CC(=O)Nc1ccc(Cc2nc3cc(C(F)(F)F)ccc3[nH]2)cc1 | > 100 |
| Clc1ccc(Cc2nc3cc(Cl)c(Cl)cc3[nH]2)cc1 | > 100 |
| Clc1ccc(Cc2nc3cc(Cl)c(Cl)cc3[nH]2)cc1Cl | > 100 |

Test system: Human immunodeficiency virus 1
Assay: Antiviral activity against HIV1 infected in human MT4 cells assessed as inhibition of virus-induced cytopathogenicity after 4 days by MTT assay
Format: functional, organism-based
Details: Human immunodeficiency virus 1, MT4, 96 h
Summary of the method: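 MT-4 cells (1 × 10^4/well in RPMI) were infected acutely with HIV-1 IIIB, 100 CCID50 (m.o.i. 0.01), with serial dilutions from 100 µM, 1:5. After 4 days at 37 °C, protection from virus-induced cytopathogenicity was read by MTT. EC50 came from linear regression against untreated controls.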

| Compound | EC50 [µM] |
| --- | --- |
| FC(F)(F)c1ccc2c(c1)nc(Cc1ccc(Cl)c(Cl)c1)n2C[C@H]1CCCN2CCCC[C@H]12 | > 100 |
| COc1ccc(Cc2nc3cc(C(F)(F)F)ccc3n2C[C@H]2CCCN3CCCC[C@H]23)cc1 | > 100 |
| CC(=O)Nc1ccc(Cc2nc3cc(C(F)(F)F)ccc3[nH]2)cc1 | > 100 |
| Clc1ccc(Cc2nc3cc(Cl)c(Cl)cc3[nH]2)cc1 | > 100 |
| Clc1ccc(Cc2nc3cc(Cl)c(Cl)cc3[nH]2)cc1Cl | > 100 |
